pEC50: −log10 of the molar value.
How the values were obtained:
[1] = tested on: Human immunodeficiency virus 1; assay: Ratio of EC50 for HIV1 NL4-3 harboring L10I/G48V/I54V/L90M amino acid substitution in protease encoding region to EC50 for HIV1 NL4-3; type: functional
How it was run: (§1)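 MT-4 cells (10^5/ml) infected with 100 TCID50s of PI-selected HIV-1NL4-3 variants or the parental strain, with or without serial drug concentrations, at 37°C. Day 7 supernatant p24 Gag measured by chemiluminescent enzyme immunoassay. […] Triplicate. Ratio is variant EC50 over wild-type EC50.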

[2] = tested on: Human immunodeficiency virus 1; assay: Antiviral activity against HIV1 G harboring L10I/V11I/T12E/I15V/L19I/R41K/M46L/L63P/A71T/V82A/L90M in protease encoding region infected in human PHA-PBC assessed as inhibition of p24 Gag protein production by ELISA; type: functional, organism-based; settings: Human immunodeficiency virus 1, G
How it was run: (§2)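 Phytohemagglutinin-stimulated PBMs (10^6/ml) infected with 50 TCID50s of each primary isolate, cultured with or without drug in 10-fold serial dilutions. On day 7, supernatant p24 Gag was measured by automated chemiluminescent enzyme immunoassay. […] Triplicate.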

[3] = tested on: Human immunodeficiency virus 1; assay: Antiviral activity against HIV1 NL4-3 harboring L10F/L33F/M46I/I47V/Q58E/V82I/I84V/I85V amino acid substitution in protease encoding region infected in human MT4 cells assessed as inhibition of p24 Gag protein production selected at 5 uM of GRL-02031 by ELISA; type: functional, organism-based; settings: Human immunodeficiency virus 1, NL4-3, MT4
How it was run: (§3)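 Cell-free passage used day-7 supernatants. Variants were then tested in MT-4 cells (10^5/ml) with 100 TCID50s, with or without drug, at 37°C. Day-7 p24 Gag was read by chemiluminescent immunoassay; EC50 vs drug-free control; triplicate.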

[4] = tested on: Human immunodeficiency virus 1; assay: Ratio of EC50 for HIV1 MM harboring L10I/K43T/M46L/I54V/L63P/A71V/V82A/L90M/Q92K in protease encoding region infected to EC50 for HIV1 ERS104pre; type: functional
[5] = tested on: Human immunodeficiency virus; assay: Antiviral activity against HIV1 LAI infected in human MT2 cells after 7 days by MTT assay; type: functional, organism-based; settings: Human immunodeficiency virus 1, LAI, MT2, 168 h
[6] = tested on: Human immunodeficiency virus 1; assay: Ratio of EC50 for HIV1 G harboring L10I/V11I/T12E/I15V/L19I/R41K/M46L/L63P/A71T/V82A/L90M in protease encoding region to EC50 for HIV1 ERS104pre; type: functional
[7] = tested on: Human immunodeficiency virus 1; assay: Antiviral activity against HIV1 NL4-3 harboring L10F/V32I/M46I/I54M//A71V/I84V amino acid substitution in protease encoding region infected in human MT4 cells assessed as inhibition of p24 Gag protein production selected at 5 uM of amprenavir by ELISA; type: functional, organism-based; settings: Human immunodeficiency virus 1, NL4-3, MT4; how it was run: as §3
[8] = tested on: Human immunodeficiency virus 1; assay: Ratio of EC50 for HIV1 A harboring L10I/I15V/E35D/N37E/K45R/I54V/L63P/A71V/V82T/L90M/I93L/C95F in protease encoding region to EC50 for HIV1 ERS104pre; type: functional
[9] = tested on: Human immunodeficiency virus 1; assay: Ratio of EC50 for HIV1 NL4-3 harboring L10F/V32I/M46I/I54M//A71V/I84V amino acid substitution in protease encoding region to EC50 for HIV1 NL4-3; type: functional; how it was run: as §1
[10] = tested on: Human immunodeficiency virus 1; assay: Antiviral activity against HIV1 NL4-3 harboring L10F/M46I/I54V/V82A amino acid substitution in protease encoding region infected in human MT4 cells assessed as inhibition of p24 Gag protein production selected at 1 uM of Lopinavir by ELISA; type: functional, organism-based; settings: Human immunodeficiency virus 1, NL4-3, MT4; how it was run: as §3
[11] = tested on: Human immunodeficiency virus 1; assay: Antiviral activity against HIV1 B harboring L10I/I15V/E35D/N37E/K45R/I54V/L63P/A71V/V82T/L90M/I93L/C95F in protease encoding region infected in human PHA-PBC assessed as inhibition of p24 Gag protein production by ELISA; type: functional, organism-based; settings: Human immunodeficiency virus 1, B; how it was run: as §2
[12] = tested on: Human immunodeficiency virus 1; assay: Ratio of EC50 for HIV1 TM harboring L10I/K14R/R41K/M46L/I54V/L63P/A71V/V82A/L90M/I93L in protease encoding region to EC50 for HIV1 ERS104pre; type: functional
How it was run: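 PHA-stimulated PBMs (10^6/ml) infected with 50 TCID50s of primary HIV-1 isolate and cultured with 10-fold serial drug dilutions. Day 7 supernatant p24 Gag measured by chemiluminescent enzyme immunoassay. […] Triplicate. Ratio is resistant isolate EC50 over reference isolate EC50.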

[13] = tested on: Human immunodeficiency virus 1; assay: Ratio of EC50 for HIV1 NL4-3 harboring L10F/M46I/I54V/V82A amino acid substitution in protease encoding region to EC50 for HIV1 NL4-3; type: functional; how it was run: as §1
[14] = tested on: Human immunodeficiency virus 1; assay: Antiviral activity against HIV1 NL4-3 infected in human MT4 cells assessed as inhibition of p24 gag protein production by ELISA; type: functional, organism-based; settings: Human immunodeficiency virus 1, NL4-3, MT4
How it was run: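 MT-4 cells (10^5/ml) were infected with 100 TCID50s of HIV-1 and cultured at 37°C with or without various drug concentrations. On day 7, supernatant p24 Gag was measured by automated chemiluminescent enzyme immunoassay. […] Assays were run in triplicate.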

[15] = tested on: Human immunodeficiency virus 1; assay: Ratio of EC50 for HIV1 NL4-3 harboring I84V/I85V mutation in protease encoding region infected in human […] cells to EC50 for HIV1 NL4-3 infected in human MT4 cells; type: functional
[16] = tested on: Human immunodeficiency virus 1; assay: Ratio of EC50 for HIV1 NL4-3 harboring M46I mutation in protease encoding region infected in human […] cells to EC50 for HIV1 NL4-3 infected in human MT4 cells; type: functional
[17] = tested on: Human immunodeficiency virus 1; assay: Antiviral activity against HIV1 NL4-3 harboring I47V mutation in protease encoding region infected in human […] cells assessed as inhibition of p24 Gag protein production by ELISA; type: functional, organism-based; settings: Human immunodeficiency virus 1, NL4-3
How it was run: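 Protease PCR fragments (ApaI/SmaI) were cloned into pHIV-1NLSma, and virions were harvested from transfected 293T cells over 48 h. MT-4 target cells (10^5/ml) were infected with 100 TCID50s, with or without drug, at 37°C. Day-7 supernatant p24 Gag was read by chemiluminescent enzyme immunoassay.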

[18] = tested on: Human immunodeficiency virus 1; assay: Ratio of EC50 for ritonavir to compound against HIV1 NL4-3 harboring L10F/I47V/V82I/I85V mutation in protease encoding region infected in human […] cells; type: functional
[19] = tested on: Human immunodeficiency virus 1; assay: Ratio of EC50 for saquinavir to compound against HIV1 NL4-3 harboring L90M mutation in protease encoding region infected in human […] cells; type: functional
[20] = tested on: Human immunodeficiency virus 1; assay: Antiviral activity against HIV1 Ba-L infected in human PHA-PBM cells after 7 days by MTT assay; type: functional, organism-based; settings: Human immunodeficiency virus 1, Ba-L, PBMC, 168 h
[21] = tested on: Human immunodeficiency virus 1; assay: Ratio of EC50 for HIV1 NL4-3 harboring I84V mutation in protease encoding region infected in human […] cells to EC50 for HIV1 NL4-3 infected in human MT4 cells; type: functional
[22] = tested on: Human immunodeficiency virus 1; assay: Ratio of EC50 for HIV1 NL4-3 harboring I50V mutation in protease encoding region infected in human […] cells to EC50 for HIV1 NL4-3 infected in human MT4 cells; type: functional

Row | Compound | Ratio EC50 [1] | pEC50 [2] | pEC50 [3] | Ratio EC50 [4] | pEC50 [5] | Ratio EC50 [6] | pEC50 [7] | Ratio EC50 [8] | Ratio EC50 [9] | pEC50 [10] | pEC50 [11] | Ratio EC50 [12] | Ratio EC50 [13] | pEC50 [14] | other results
1 | CC(C)(C)NC(=O)[C@@H]1C[C@@H]2CCCC[C@@H]2CN1C[C@@H](O)[C@H](Cc1ccccc1)NC(=O)[C@H](CC(N)=O)NC(=O)c1ccc2ccccc2n1 | >125 | 7.57 | 8.10 | 30 | 7.85 | 3 | 7.80 | 11 | 2 | 7.48 | 6.52 | 30 | 4 | 8.10 | 
2 | CC(C)CN(C[C@@H](O)[C@H](Cc1ccccc1)NC(=O)O[C@H]1CCOC1)S(=O)(=O)c1ccc(N)cc1 | 8 | 6.64 | 6.68 | 16 | 7.48 | 9 | < 6.00 | 6 | >36 | 6.49 | 6.51 | 14 | 11 | 7.55 | 
3 | COc1ccc(S(=O)(=O)N(C[C@@H]2CCC(=O)N2)C[C@@H](O)[C@H](Cc2ccccc2)NC(=O)O[C@@H]2C[C@@H]3CCO[C@@H]3C2)cc1 | 6 | 7.55 | < 6.00 | 2 | 7.55 | 1 | 7.43 | 1 | 2 | 7.42 | 7.54 | 1 | 2 | 7.64 | Ratio EC50 [15]: 4.2; Ratio EC50 [16]: 1.2; pEC50 [17]: 7.43; Ratio EC50 [18]: 1.9; Ratio EC50 [19]: 1; pEC50 [20]: 7.82; Ratio EC50 [21]: 1.3; Ratio EC50 [22]: 0.7
4 | CC(C)(C)NC(=O)[C@@H]1CN(Cc2cccnc2)CCN1C[C@@H](O)C[C@@H](Cc1ccccc1)C(=O)N[C@H]1c2ccccc2C[C@H]1O.O | >71 | 6.47 | 7.36 | >48 | 7.36 | 16 | 6.66 | >48 | 16 | < 6.00 | < 6.00 | >48 | >71 | 7.85 | 
5 | Cc1c(O)cccc1C(=O)N[C@@H](CSc1ccccc1)[C@H](O)CN1C[C@H]2CCCC[C@H]2C[C@H]1C(=O)NC(C)(C)C | 18 | 6.64 | 7.96 | >63 | 7.64 | 14 | 6.77 | 21 | 10 | 6.29 | < 6.00 | >63 | 28 |  | 

From ChEMBL document CHEMBL1649117, “GRL-02031, a novel nonpeptidic protease inhibitor (PI) containing a stereochemically defined fused cyclopentanyltetrahydrofuran potent against multi-PI-resistant human immunodeficiency virus type 1 in vitro” (Antimicrob Agents Chemother, 2009)
